16 compounds from ChEMBL document CHEMBL2176870 (J Med Chem, 2012) can be followed below.

In brackets after ≈: the same amount, converted by molar mass. Some results are limits rather than exact numbers.

Series [1] concerns the target T1, Enoyl-[acyl-carrier-protein] reductase [NADPH] FabI (Staphylococcus aureus, UniProt Q6GI75).
T1 sequence (Q6GI75 whole entry): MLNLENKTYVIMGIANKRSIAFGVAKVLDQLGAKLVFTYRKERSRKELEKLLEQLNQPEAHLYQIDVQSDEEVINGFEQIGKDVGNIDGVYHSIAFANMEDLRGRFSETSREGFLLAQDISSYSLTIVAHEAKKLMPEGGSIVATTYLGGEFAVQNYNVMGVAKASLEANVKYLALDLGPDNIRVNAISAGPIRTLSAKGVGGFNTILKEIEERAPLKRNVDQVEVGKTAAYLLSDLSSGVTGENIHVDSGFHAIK
Kind of series: Inhibition of Staphylococcus aureus recombinant FabI using trans-2-octenoyl N-acetylcysteamine thioester as substrate preincubated for 60 mins. Put shortly:
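Recombinant S. aureus FabI (2 nM) in 50 mM ADA pH 6.5, 1 mM DTT, 0.006% Triton X-100, 50 mM NaCl. Preincubated 60 min at room temperature with 40 μM NADPH, 10 μM NADP+ and inhibitor in DMSO. Reaction started with 100 μM t-o-NAC. Inhibition versus untreated samples; IC50 by Langmuir fit.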

In a further series the test system is Streptococcus pneumoniae. Kind of series: Antibacterial activity against Streptococcus pneumoniae D39 after 18 hrs by broth microdilution method. It counts as functional. The settings on record: D39, 18 h. The gist of the method:
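CLSI broth microdilution with 2-fold dilutions from 0.06 to 64 μg/mL. Cation-adjusted Mueller–Hinton broth with 2.5% lysed horse blood, inoculum 5 × 10^5 CFU/mL, grown at 35 °C for 18 h in 5% CO2. MIC is the lowest concentration showing no visible growth.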

The test system of the next series is Enterococcus faecalis. Kind of series: Antibacterial activity against Enterococcus faecalis ATCC 29212 after 18 hrs by broth microdilution method. It counts as functional. The settings on record: ATCC 29212, 18 h. The gist of the method:
(§1)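 CLSI broth microdilution with serial 2-fold dilutions from 0.06 to 64 μg/mL. Cation-adjusted Mueller–Hinton broth, inoculum 5 × 10^5 CFU/mL, incubated at 35 °C for 18 h. MIC taken as the lowest concentration with no visible growth.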

Series [2] relates to Escherichia coli. Kind of series: Antibacterial activity against Escherichia coli C7 after 18 hrs by broth microdilution method. It counts as functional. The settings on record: C7, 18 h.
Series [3] has as its system Staphylococcus aureus. Kind of series: Antibacterial activity against Staphylococcus aureus CIP54.146 after 18 hrs by broth microdilution method. The class given is functional. The settings on record: CIP54.146, 18 h. Put shortly:
as §1

Series [4] can be described thus: Cytotoxicity against human HepG2 cells. The note with it: read-out: ED50 (the source's name). It counts as cell-based.
Series [5] concerns Staphylococcus haemolyticus. Kind of series: Antibacterial activity against methicillin-resistant Staphylococcus haemolyticus. It counts as functional.
The subject of series [6] is Staphylococcus epidermidis. Kind of series: Antibacterial activity against methicillin-resistant Staphylococcus epidermidis. It counts as functional.
Series [7] deals with Staphylococcus aureus. Kind of series: Antibacterial activity against methicillin-susceptible Staphylococcus aureus. It counts as functional.
Series [8] relates to Staphylococcus aureus. Kind of series: Antibacterial activity against methicillin-resistant Staphylococcus aureus. The class given is functional.
The test system of series [9] is Staphylococcus aureus. Kind of series: Antibacterial activity against community acquired methicillin-resistant Staphylococcus aureus. The class given is functional.
A further series deals with Proteus mirabilis. Kind of series: Antibacterial activity against Proteus mirabilis. It counts as functional.
In series [10] the test system is Escherichia coli. Kind of series: Antibacterial activity against Escherichia coli. It counts as functional.
In a further series the test system is Moraxella catarrhalis. Kind of series: Antibacterial activity against Moraxella catarrhalis. It counts as functional.
A further series deals with Haemophilus influenzae. Kind of series: Antibacterial activity against Haemophilus influenzae. It counts as functional.
Another series concerns Neisseria meningitidis. Kind of series: Antibacterial activity against Neisseria meningitidis. The class given is functional.
The subject of the next series is Neisseria gonorrhoeae. Kind of series: Antibacterial activity against Neisseria gonorrhoeae. It counts as functional.
For series [11], the system named is Staphylococcus aureus. Kind of series: Antibacterial activity against methicillin-resistant Staphylococcus aureus NRS385 infected in Swiss mouse. The class given is functional. Put shortly: (§2)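 Murine lethal systemic infection by intraperitoneal MRSA challenge. A single subcutaneous dose was given 5 min after infection.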
For series [12], the system named is Staphylococcus aureus. Kind of series: Antibacterial activity against methicillin-resistant Staphylococcus aureus NRS384 infected in Swiss mouse. It counts as functional. Put shortly:
as §2

Series [13] deals with Staphylococcus aureus. Kind of series: Antibacterial activity against methicillin-resistant Staphylococcus aureus NRS382 infected in Swiss mouse. The class given is functional. The gist of the method: as §2

For `CCc1cc(O)c(Oc2ccc[nH]c2=O)cc1F`, in [1], the IC50 was more than 100000 nM. The MIC in the series on Streptococcus pneumoniae, against Enterococcus faecalis, with Escherichia coli [2] and against Staphylococcus aureus [3] was more than 32 µg/mL in each case.

`CCc1cc(O)c(Oc2ccc(C(=O)N3CCNC(=O)C3)cc2F)cc1F`: the CC50 in series [4] was more than 32 µg/mL. Moreover, the MIC in the series on Streptococcus pneumoniae was more than 32 µg/mL; against Enterococcus faecalis it was more than 32 µg/mL; against Escherichia coli [2], 4 µg/mL (≈ 10.6 µM); with Staphylococcus aureus [3] it was 0.25 µg/mL (≈ 0.664 µM).

As for `CCc1cc(O)c(Oc2ccccc2)cc1F`, the CC50 in [4] was found to be 16 µg/mL (≈ 68.9 µM). Further, the IC50 in [1] was 37 nM. The MIC with Streptococcus pneumoniae was determined as 16 µg/mL (≈ 68.9 µM); against Enterococcus faecalis it was 32 µg/mL (≈ 138 µM); with Escherichia coli [2], 1 µg/mL (≈ 4.31 µM); against Staphylococcus aureus [3] it was 0.062 µg/mL (≈ 0.267 µM).

For the compound `CCc1cc(O)c(Oc2ccc(C#N)cc2F)cc1F`, the CC50 in [4] came out at 16 µg/mL (≈ 58.1 µM). The IC50 in [1] was 31 nM. Besides, the MIC with Streptococcus pneumoniae came out at 8 µg/mL (≈ 29.1 µM); in the series on Enterococcus faecalis, 32 µg/mL (≈ 116 µM); against Escherichia coli [2] it was 1 µg/mL (≈ 3.63 µM); against Staphylococcus aureus [3] it was 0.062 µg/mL (≈ 0.225 µM).

In the case of `CCc1cc(O)c(Oc2ccccc2F)cc1F`, the CC50 in series [4] came to 16 µg/mL (≈ 63.9 µM). For the same compound, in series [1], the IC50 stood at 8 nM. For the same compound, the MIC against Streptococcus pneumoniae is 32 µg/mL (≈ 128 µM); in the series with Enterococcus faecalis, 32 µg/mL (≈ 128 µM); against Escherichia coli [2], 0.25 µg/mL (≈ 0.999 µM); in the series with Staphylococcus aureus [3], 0.031 µg/mL (≈ 0.124 µM).

For the compound `CC(=O)NC[C@H]1CN(c2ccc(N3CCOCC3)c(F)c2)C(=O)O1` [LINEZOLID], the MIC90 in series [5] was 1 µg/mL (≈ 2.96 µM); in [6], 1 µg/mL (≈ 2.96 µM); in the series on Staphylococcus aureus [7], 2 µg/mL (≈ 5.93 µM); against Staphylococcus aureus [8], not below 16 µg/mL; against Staphylococcus aureus [9], 2 µg/mL (≈ 5.93 µM).

For `C[C@H]1COc2c(N3CCN(C)CC3)c(F)cc3c(=O)c(C(=O)O)cn1c23.C[C@H]1COc2c(N3CCN(C)CC3)c(F)cc3c(=O)c(C(=O)O)cn1c23.O` [LEVOFLOXACIN], the MIC90 was 0.06 µg/mL against Proteus mirabilis; not below 16 µg/mL with Escherichia coli [10]; 0.03 µg/mL against Moraxella catarrhalis; 0.03 µg/mL against Haemophilus influenzae; not above 0.008 µg/mL against Neisseria meningitidis; 0.5 µg/mL against Neisseria gonorrhoeae.

Consider `CCc1cc(O)c(Oc2ccc(C(=O)NC)cc2F)cc1F`, for which the CC50 in series [4] was more than 32 µg/mL. Moreover, the IC50 in [1] was determined as 82 nM. The MIC with Streptococcus pneumoniae was more than 32 µg/mL; in the series on Enterococcus faecalis, more than 32 µg/mL; in the series with Escherichia coli [2], 8 µg/mL (≈ 26 µM); in the series with Staphylococcus aureus [3], 1 µg/mL (≈ 3.25 µM).

Regarding `CCc1ccc(Oc2ccc(C(=O)N3CCNC(=O)C3)cc2F)c(O)c1`, in series [4], the CC50 was more than 32 µg/mL. The IC50 in series [1] was found to be 28 nM. Also, the MIC in the series on Streptococcus pneumoniae is more than 32 µg/mL; with Enterococcus faecalis it was more than 32 µg/mL; in the series on Escherichia coli [2] it was 8 µg/mL (≈ 22.3 µM); against Staphylococcus aureus [3] it was 1 µg/mL (≈ 2.79 µM).

Take `CCc1ccc(Oc2ccc(C(=O)CCCO)cc2)c(O)c1`: the CC50 in [4] was 16 µg/mL (≈ 53.3 µM). The IC50 in [1] amounted to 48 nM. The MIC against Streptococcus pneumoniae is 16 µg/mL (≈ 53.3 µM); with Enterococcus faecalis, more than 32 µg/mL; with Escherichia coli [2], 4 µg/mL (≈ 13.3 µM); against Staphylococcus aureus [3], 0.062 µg/mL (≈ 0.206 µM).

For the compound `CCc1cc(O)c(Oc2cccnc2F)cc1F`, in series [1], the IC50 came out at 13 nM. The MIC was more than 32 µg/mL against Streptococcus pneumoniae, more than 32 µg/mL in the series on Enterococcus faecalis, 0.25 µg/mL (≈ 0.995 µM) in the series with Escherichia coli [2] and 0.062 µg/mL (≈ 0.247 µM) with Staphylococcus aureus [3].

As for `CCc1cc(OC)c(Oc2ccc(C(N)=O)cc2F)cc1F`, the CC50 in series [4] was more than 32 µg/mL. In addition, in [1], the IC50 was found to be 21000 nM. Also, the MIC in the series with Streptococcus pneumoniae, in the series with Enterococcus faecalis, against Escherichia coli [2] and against Staphylococcus aureus [3] was more than 32 µg/mL in each case.

On to `CCc1cc(O)c(Oc2ccc(C(=O)O)cc2F)cc1F`, for which the CC50 in series [4] is more than 32 µg/mL. The IC50 in series [1] was determined as 180 nM. Also, the MIC in the series with Streptococcus pneumoniae is more than 32 µg/mL; with Enterococcus faecalis, more than 32 µg/mL; in the series on Escherichia coli [2], more than 32 µg/mL; with Staphylococcus aureus [3], 8 µg/mL (≈ 27.2 µM).

Regarding `CN[C@H](CC(C)C)C(=O)N[C@H]1C(=O)N[C@@H](CC(N)=O)C(=O)N[C@H]2C(=O)N[C@H]3C(=O)N[C@H](C(=O)N[C@H](C(=O)O)c4cc(O)cc(O)c4-c4cc3ccc4O)[C@H](O)c3ccc(c(Cl)c3)Oc3cc2cc(c3O[C@@H]2O[C@H](CO)[C@@H](O)[C@H](O)[C@H]2O[C@H]2C[C@](C)(N)[C@H](O)[C@H](C)O2)Oc2ccc(cc2Cl)[C@H]1O` [VANCOMYCIN], the ED50 in the series with Staphylococcus aureus [11] was 5 mg/kg; in the series on Staphylococcus aureus [12], 9.4 mg/kg; with Staphylococcus aureus [13], 6 mg/kg.

As for `CCc1cc(O)c(Oc2cccnc2N)cc1F`, the IC50 in series [1] was found to be 56 nM. Besides, the MIC in the series on Streptococcus pneumoniae was more than 32 µg/mL; against Enterococcus faecalis, more than 32 µg/mL; against Escherichia coli [2], 0.25 µg/mL (≈ 1.01 µM); in the series with Staphylococcus aureus [3] it was 0.5 µg/mL (≈ 2.01 µM).

As for `Oc1cc(Cl)ccc1Oc1ccc(Cl)cc1Cl` [TRICLOSAN], the CC50 in series [4] amounted to 2 µg/mL (≈ 6.91 µM). In addition, the MIC against Streptococcus pneumoniae came to 8 µg/mL (≈ 27.6 µM); in the series on Enterococcus faecalis, 2 µg/mL (≈ 6.91 µM); in the series on Escherichia coli [2], 0.125 µg/mL (≈ 0.432 µM); in the series on Staphylococcus aureus [3], 0.031 µg/mL (≈ 0.107 µM).
